# XBP1 UPR activ – activators of adaptive arm of unfolded protein response (XBP1); CHO-XBP1 luciferase reporter, IRE1-XBP1 UPR activation, luminescence; percent of tunicamycin response, DMSO as zero; activation, % at 20 µM; hit rate 0.33% among 330,000; AID 463104;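 active = versus positive control, 20 µM dose yields 30% or more activation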;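 also: 100% = tunicamycin at 10 µg/mL and 0% = DMSO only wells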
#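 assay system = CHO-XBP1 luciferase reporter cells | amount = 1000 cells/well | buffer or medium = F12 plus 10% FBS | compound dosing = single point, 20 µM final compound, 1% DMSO | incubation = 16-18 h cell attachment at 37 °C, then 6 h compound exposure | detection = Steady-Glo luminescence read | controls = tunicamycin 10 µg/mL and vehicle-only wells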
# ABHD5-PLIN5 inh – inhibitors of human ABHD5-perilipin-5 interaction | Q00G26+Q8WTS1 | AID 602281 | inhibition, % at 4 µM | Split G. princeps luciferase complementation, luminescence, 4 h | hit rate 0.78% among 360,000;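 active = inhibition above the mean inhibition across every tested compound plus 3 SD, cut at about 22% in these data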;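 also: 0% = DMSO only wells and the 100% control is not disclosed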
# Target sequence (Q00G26 whole entry, looked up): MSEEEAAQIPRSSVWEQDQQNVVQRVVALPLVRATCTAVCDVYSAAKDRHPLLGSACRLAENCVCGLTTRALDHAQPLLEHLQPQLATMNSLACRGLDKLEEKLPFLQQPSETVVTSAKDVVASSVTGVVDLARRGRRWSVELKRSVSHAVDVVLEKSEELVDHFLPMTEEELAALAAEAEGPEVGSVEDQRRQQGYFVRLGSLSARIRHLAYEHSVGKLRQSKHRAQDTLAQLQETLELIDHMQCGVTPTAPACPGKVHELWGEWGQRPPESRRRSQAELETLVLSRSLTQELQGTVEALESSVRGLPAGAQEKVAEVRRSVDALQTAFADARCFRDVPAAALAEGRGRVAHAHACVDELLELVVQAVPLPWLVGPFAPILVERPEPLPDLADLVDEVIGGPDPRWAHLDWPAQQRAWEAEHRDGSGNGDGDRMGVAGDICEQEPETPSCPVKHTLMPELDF
# Target sequence (Q8WTS1 whole entry, looked up): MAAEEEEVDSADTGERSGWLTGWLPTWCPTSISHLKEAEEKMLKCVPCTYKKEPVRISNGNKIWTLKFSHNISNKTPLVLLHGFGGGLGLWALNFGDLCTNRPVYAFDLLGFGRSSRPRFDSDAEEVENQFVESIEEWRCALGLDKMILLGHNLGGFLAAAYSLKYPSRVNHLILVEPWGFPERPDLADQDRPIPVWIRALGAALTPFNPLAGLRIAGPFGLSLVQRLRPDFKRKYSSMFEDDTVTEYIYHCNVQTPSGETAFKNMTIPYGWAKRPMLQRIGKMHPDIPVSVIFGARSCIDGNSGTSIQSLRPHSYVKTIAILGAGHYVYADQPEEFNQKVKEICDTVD
# Granule exo inh – lytic granule exocytosis inhibition | TALL-104 LAMP-1 surface exposure, flow cytometry; cells stimulated with thapsigargin and PMA | inhibition, % at 10 µM | hit rate 0.66% among 360,000 | AID 651702;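 active = inhibition above about 55%, limit read from the data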
# CHOP UPR activ – apoptotic UPR (CHOP) activation; CHO-CHOP luciferase reporter, luminescence; percent of tunicamycin response over DMSO baseline; activation, % at 10 µM; hit rate 0.34% among 330,000; AID 449763;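 active = at 10 µM dose, activation of 40% or more, normalized to positive control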;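 also: 100% = tunicamycin at 10 µg/mL and 0% = DMSO alone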
#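 System: CHO CHOP reporter cells. Amount: 500 cells per well. Buffer or medium: F12 medium, 10% FBS. Compound dosing: one dose, 10 µM in 0.5% DMSO. Incubation: 6 h compound exposure at 37 °C after overnight seeding. Technique: Steady-Glo luciferase luminescence. Benchmarks: tunicamycin and DMSO controls.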
# Mdm2 MdmX PPI – disrupts the human Mdm2-MdmX interaction. SaOS-2 split-luciferase Mdm2/MdmX complementation, luminescence. inhibition, % at 8 µM. hit rate 3% among 330,000. AID 485346;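 active = inhibition of at least 50% at 8 µM in the primary screen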
# Mdm2-MdmX conf – human Mdm2/MdmX binding inhibition, confirmed. luminescent assay. inhibition, % at 8 µM. shares compounds with Mdm2 MdmX PPI. hit rate 55% among 10,000; in the data active = inhibition above about 40%
# FLuc counter – counter-screen for Mdm2/MdmX inhibitors: full-length luciferase; inhibition, % at 8 µM; shares compounds with Mdm2 MdmX PPI; SaOS-2 full-length luciferase counterscreen, luminescence; hit rate 77% among 6,200;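 active = mean inhibition at 8 µM reaching about 37%, which flags the compound as non-specific, limit read from the data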;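 also: p53-null SaOS-2 cells with luciferase driven by a doxycycline-inducible promoter; compound on cells about two nights before reading with doxycycline added after day one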
# Numbers without * were called inactive; . = no result given. A selection: hits, their analogues and other compounds. The true share with any hit is near 4%.
SMILES,XBP1 UPR activ,ABHD5-PLIN5 inh,Granule exo inh,CHOP UPR activ,Mdm2 MdmX PPI,Mdm2-MdmX conf,FLuc counter
O=C(Nc1ccccn1)c1ccc(Br)s1,-2,-9,2,2,-38,.,.
COc1ccc(CN(CC(=O)NCC2CCCO2)C(=O)CCC(=O)Nc2cc(C)ccn2)cc1 (configuration not stated),.,1,-3,.,.,.,.
CC1CCCCN1C(=O)COc1ccc(S(=O)(=O)N2CCCC2)cc1[N+](=O)[O-] (configuration not stated),3,-1,-2,0,-18,.,.
COc1cc(/C=C(\C#N)C(=O)Nc2cccc(C(=O)O)c2)ccc1OCc1ccc(F)cc1,-1,5,-4,5,-35,.,.
COc1cc(-c2noc(C)c2C#CC2(N)CCCCC2)cc(OC)c1OC,2,8,-2,0,28,.,.
C=C1C(C(=O)Nc2ccc(OC)cc2)C1C(=O)Nc1ccc(OC)cc1 (configuration not stated),-1,-9,-1,1,72*,25,.
COc1ccc2nc(C)cc(N/N=C/c3ccccc3)c2c1,14,9,2,12,100*,26,.
CC(C)n1cnc2c(Nc3cccc(F)c3)nc(NCCO)nc21,-2,5,-2,6,62*,58*,82*
O=C(Nc1ccc(F)cc1)Nc1cc(OCC(F)(F)F)cc(OCC(F)(F)F)c1,4,-25,0,27,89*,90*,52*
Cc1ccc(N(C(=O)Cc2c[nH]c3ccccc23)C(C(=O)NC2CCCCC2)c2ccco2)cc1 (configuration not stated),6,-1,-3,2,55*,40*,86*
COc1cc2c(cc1OC)C(C(=O)Nc1cc(OC)c(OC)c(OC)c1)C(c1cccnc1)N(C)C2=O (configuration not stated),-3,-5,0,3,-2,.,.
COc1cccc(OCCNc2cc(N3CCCCC3)ccc2[N+](=O)[O-])c1,1,4,5,2,8,.,.
CC(C)Cn1cnc2c(c(-c3ccccc3)c(-c3ccccc3)n2Cc2ccco2)c1=N,4,6,48,3,91*,-2,.
CN(C)c1ncnc2c1ncn2C1OC(CO)C(O)C1O (configuration not stated),-1,1,-2,-4,76*,43*,20
Cc1nn(Cc2c(Cl)cccc2Cl)c(Cl)c1/C=C/C(=O)OCC(=O)NCC(F)(F)F,4,3,2,-3,79*,25,.
Cc1cccc(C)c1NC(=O)CN1C(=O)S/C(=C\c2cccn2-c2cccc(C(=O)O)c2)C1=O,-4,3,1,2,18,.,.
CCOc1ccc2nc(N(CCN(C)C)C(=O)/C=C/c3cccs3)sc2c1,-5,-1,2,4,65*,31,.
CC1CSc2ccccc2NC1=S (configuration not stated),-2,2,8,-1,11,.,.
CC1CCN(CCOCCOc2ccc(Br)cc2Cl)CC1,-1,10,4,-2,52*,20,.
O=C(N=c1nc2ccccn2s1)c1ccccc1,-5,2,1,-5,4,.,.
O=C(/C=C/c1cccc(Cl)c1)Nc1ncccn1,3,-1,-6,4,-46,.,.
O=S(=O)(CCSc1nc2ccccc2o1)Cc1ccccc1,-3,-6,13,-1,-35,.,.
N/C(Cc1ccc([N+](=O)[O-])cc1)=N\OC(=O)c1ccc2ccccc2c1,2,-3,32,-1,88*,40,61*
COc1ccc(OC)c(NC(=O)c2cc3c(Cl)nc4ccccc4c3s2)c1,10,4,-1,1,53*,20,.
O=Cc1cn[nH]c1-c1ccccc1,1,-3,4,-3,12,.,.
SMILES,XBP1 UPR activ,ABHD5-PLIN5 inh,Granule exo inh,CHOP UPR activ,Mdm2 MdmX PPI,Mdm2-MdmX conf,FLuc counter
O=c1/c(=C\c2ccc(O)cc2)sc2n1C(c1ccccc1)C(c1ccccc1)=NN=2 (configuration not stated),2,-14,3,4,79*,43*,51*
Cc1nc(NC(=O)CSc2nc3cccnc3n2Cc2ccccc2)sc1C,8,-10,-1,0,78*,20,.
C[C@H](CO)N1C[C@H](C)[C@@H](CN(C)S(=O)(=O)c2cn(C)cn2)Oc2ccc(NC(=O)Nc3ccc4c(c3)OCO4)cc2C1=O,0,1,-5,-1,-3,.,.
NC(=O)CC[C@@H]1NC(=O)[C@H](Cc2ccc(O)cc2)NC(=O)c2cc([N+](=O)[O-])cc(F)c2OCC[C@@H](C(N)=O)NC1=O,0,3,-9,1,-28,.,.
COc1ccccc1C(=O)NCCC(=O)N1CCCCC1,-4,3,0,-2,13,.,.
COc1cc(C(=O)NC(=S)Nc2ccccc2N2CCOCC2)cc(OC)c1OC,-1,-2,-5,0,19,.,.
Cc1ccc(Cl)cc1N1CCN(C(=O)c2cc3c(=O)[nH]c4ccccc4c3n2C)CC1,7,3,25,5,71*,91*,79*
O=C1c2ccccc2C2=Nc3ccccc3SC(c3ccc(Cl)cc3)C12 (configuration not stated),4,-3,-6,6,87*,47*,78*
COc1cc(-c2cc(C(=O)Nc3cc(S(=O)(=O)N4CCOCC4)ccc3C)c3ccccc3n2)cc(OC)c1OC,-2,6,-1,7,40,.,.
Cc1ccc(S(=O)(=O)n2ccc3c(OCCOCCSCC(NC(=O)OC(C)(C)C)C(=O)O)cccc32)cc1 (configuration not stated),-2,3,-15,1,12,.,.
CCC(=O)c1ccc2c(c1)N(CCCN(C)C)c1ccccc1S2,-6,-3,6,0,55*,15,.
O=C(Nc1cc(Cl)cc(Cl)c1)Nc1cnccn1,0,-10,4,-1,75*,30,.
C=CCOc1ccc(/C=C/C(=O)Nc2ccc(C(=O)NC)cc2)cc1,-1,3,8,-1,75*,5,.
CSc1ccc(CN(C)C(=O)COc2ccc(C(=O)c3ccccc3)cc2)cc1,0,-6,30,0,65*,59*,96*
c1ccc(-c2ccc(-n3ccnc3)cc2)cc1,5,5,0,1,2,.,.
CCOc1ccc(-n2c(SCC(=O)Nc3ccc(Br)cc3)nc3n[nH]c(C)c3c2=N)cc1,-1,0,-4,12,53*,41*,67*
